# Source: ChEMBL document CHEMBL4196176, “Structure-Based Design of MptpB Inhibitors That Reduce Multidrug-Resistant Mycobacterium tuberculosis Survival and Infection Burden in Vivo” (J Med Chem, 2018)
# pIC50: −log10 of the molar value. Active and inactive are the calls of the source. The rule behind the calls is not given here.
# Experiments:
# [1] = molecular target: T1, Phosphotyrosine protein phosphatase (Mycobacterium tuberculosis, UniProt A0A045ISB3); test: Inhibition of Mycobacterium tuberculosis H37Rv His-tagged ptpB expressed in Escherichia coli BL21(DE3) using pNPP as substrate preincubated for 15 mins followed by substrate addition and measured after 15 mins
# T1 sequence (A0A045ISB3 whole entry): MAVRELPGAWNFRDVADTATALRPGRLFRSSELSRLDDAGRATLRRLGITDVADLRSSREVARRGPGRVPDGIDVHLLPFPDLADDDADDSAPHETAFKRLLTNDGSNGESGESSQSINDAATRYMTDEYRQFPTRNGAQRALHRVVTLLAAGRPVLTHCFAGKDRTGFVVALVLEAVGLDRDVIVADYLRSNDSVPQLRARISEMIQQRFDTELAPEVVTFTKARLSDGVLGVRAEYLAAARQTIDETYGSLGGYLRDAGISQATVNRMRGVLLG
# [2] = Inhibition of Mycobacterium tuberculosis H37Rv His-tagged ptpA expressed in Escherichia coli BL21(DE3) using pNPP as substrate preincubated for 15 mins followed by substrate addition and measured after 15 mins
# In short: (§1)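 His-tagged MptpA/MptpB expressed in E. coli BL21(DE3); VHR and hPTP1B purified as GST fusions with the tag cleaved. 0.5 μg protein in Tris/BisTris/acetate buffer (pH 7 MptpB, 6.5 MptpA, 6 hPTP1B, 5 VHR) with compound at 0–250 μM, 15 min at room temperature. pNPP added to 0.35 mM for 15 min, quenched with NaOH, read at 405 nm against a pNP curve. No-enzyme blanks.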
# [3] = molecular target: T2, Tyrosine-protein phosphatase non-receptor type 1 (Homo sapiens, UniProt P18031); test: Inhibition of human PTP1B using pNPP as substrate preincubated for 15 mins followed by substrate addition and measured after 15 mins
# T2 sequence (P18031 whole entry): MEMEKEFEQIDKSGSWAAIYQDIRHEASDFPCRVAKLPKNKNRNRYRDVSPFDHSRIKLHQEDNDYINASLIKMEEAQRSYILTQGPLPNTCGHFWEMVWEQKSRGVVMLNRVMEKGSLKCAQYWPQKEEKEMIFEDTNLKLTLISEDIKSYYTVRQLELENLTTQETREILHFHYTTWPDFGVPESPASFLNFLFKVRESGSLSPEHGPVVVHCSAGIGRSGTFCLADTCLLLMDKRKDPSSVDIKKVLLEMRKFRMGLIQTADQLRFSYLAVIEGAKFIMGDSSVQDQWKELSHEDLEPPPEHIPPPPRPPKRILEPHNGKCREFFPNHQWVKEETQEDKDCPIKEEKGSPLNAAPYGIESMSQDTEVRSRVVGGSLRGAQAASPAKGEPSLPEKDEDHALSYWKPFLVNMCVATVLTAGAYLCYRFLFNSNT
# [4] = molecular target: Dual specificity protein phosphatase 3 (Homo sapiens, UniProt P51452); test: Inhibition of human VHR using pNPP as substrate preincubated for 15 mins followed by substrate addition and measured after 15 mins; in short: as §1
# Sequence of Dual specificity protein phosphatase 3 (P51452 whole entry): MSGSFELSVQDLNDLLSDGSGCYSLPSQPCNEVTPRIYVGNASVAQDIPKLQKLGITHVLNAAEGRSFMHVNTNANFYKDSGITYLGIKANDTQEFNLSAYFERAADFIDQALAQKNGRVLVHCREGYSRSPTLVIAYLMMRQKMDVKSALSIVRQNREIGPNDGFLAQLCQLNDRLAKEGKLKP
# J774.A1 [5] = test: Cytotoxicity against mouse J774A.1 cells assessed as reduction in cell viability at 50 to 150 uM after 24 hrs by MTT assay; type: cell-based; details: j774.a1, 24 h
# In short: (§2)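 MTT viability assay in J774A.1 cells seeded at 6 × 10^3/well and adhered overnight. Inhibitor in DMSO or DMSO only added for 24 h. MTT (5 mg/mL in PBS) added for 4 h, formazan dissolved in DMSO with Sorensen's glycine buffer, absorbance read at 570 nm.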
# Cavia porcellus [6] = test: Cmax in Dunkin Hartley guinea pig at 4 mg/kg, ip after 0.5 hrs post dose; type: ADME, organism-based; parameters: dose 4 mg/kg, route intraperitoneal; details: in vivo
# Cavia porcellus [7] = test: Half life in Dunkin Hartley guinea pig at 4 mg/kg, ip; type: ADME, organism-based; details: in vivo
# Cavia porcellus [8] = test: AUCinfinity in Dunkin Hartley guinea pig at 4 mg/kg, ip; type: ADME, organism-based; parameters: dose 4 mg/kg, route intraperitoneal, time infinity; details: in vivo
# Cavia porcellus [9] = test: Cmax in Dunkin Hartley guinea pig at 8 mg/kg, po after 0.25 hrs post dose; type: ADME, organism-based; parameters: dose 8 mg/kg, route oral; details: in vivo
# Cavia porcellus [10] = test: Half life in Dunkin Hartley guinea pig at 8 mg/kg, po; type: ADME, organism-based; details: in vivo
# Cavia porcellus [11] = test: AUCinfinity in Dunkin Hartley guinea pig at 8 mg/kg, po; type: ADME, organism-based; parameters: dose 8 mg/kg, route oral, time infinity; details: in vivo
# Cavia porcellus [12] = test: Oral bioavailability in Dunkin Hartley guinea pig at 8 mg/kg; type: ADME, organism-based; details: in vivo
# [13] = Kinetic solubility of the compound after 90 mins; type: physicochemical; details: 1.5 h
# [14] = Permeability of the compound at 200 uM after 5 hrs by PAMPA assay; type: ADME; details: read-out: permeability
# [15] = molecular target: T3, Phosphotyrosine protein phosphatase (Mycobacterium tuberculosis) (UniProt A0A045ISB3); test: Inhibition of Mycobacterium tuberculosis H37Rv ATCC 35837 ptpB infected in human THP1 cells assessed as reduction in intracellular bacterial burden at 20 to 100 uM after 72 hrs post infection relative to DMSO-treated control; type: cell-based
# T3 sequence (whole entry): T1 sequence (A0A045ISB3 whole entry)
# In short: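 PMA-differentiated THP1 cells (1 × 10^6/well) in RPMI with 10% FBS. Inhibitor (0, 20 or 80 μM in DMSO) added, then infected with thawed M. tuberculosis at MOI 1:1 for 3 h and washed 4 times. Medium and inhibitor renewed at 24 h. Cells lysed in 0.05% SDS at 72 h; CFU plated in duplicate and counted after 3 weeks. Triplicate.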
# Cavia porcellus [16] = test: Toxicity in Hartley Duncan guinea pig assessed as body weight increase at 50 to 100 mg/kg/day, po administered for 7 days; type: organism-based; details: in vivo, 168 h
# In short: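 Male Hartley guinea pigs (n = 5) given the compound orally once daily for 7 days at 50 or 100 mg kg–1, as a pre-infection tolerability study. Animals were monitored for adverse drug effects and body-weight change. Plasma and lung drug levels were taken at 2 and 24 h after the last dose.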
# [17] = test system: Mycobacterium tuberculosis; test: Antibacterial activity against Mycobacterium tuberculosis H37Rv infected in acute TB infection induced Hartley Duncan guinea pig model assessed as log reduction in bacterial burden in lungs at 100 mg/kg/day, po administered at 24 hrs post infection measured after 4 weeks post infection; type: functional
# In short: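 Guinea pigs infected by aerosol with 96 CFU M. tuberculosis H37Rv, 4 per group. Compound (100 mg/kg) or vehicle given orally daily for 4 weeks from 24 h post infection. Lung bacterial burden measured relative to vehicle.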
# [18] = test system: Mycobacterium tuberculosis; test: Antibacterial activity against Mycobacterium tuberculosis H37Rv infected in chronic TB infection induced Hartley Duncan guinea pig model assessed as log reduction in bacterial burden in lungs at 100 mg/kg/day, po administered at 24 hrs post infection measured after 4 weeks post infection; type: functional
# In short: (§3)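 Guinea pigs infected by aerosol with 63 CFU M. tuberculosis, 5 per group, and left untreated for 28 days; baseline lung and spleen burden taken at day 28. Compound (100 mg/kg) or vehicle then given orally daily for 4 weeks. Lung and spleen CFU compared with vehicle.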
# [19] = test system: Mycobacterium tuberculosis; test: Antibacterial activity against Mycobacterium tuberculosis H37Rv infected in chronic TB infection induced Hartley Duncan guinea pig model assessed as log reduction in bacterial burden in spleen at 100 mg/kg/day, po administered at 24 hrs post infection measured after 4 weeks post infection; type: functional; in short: as §3
# [20] = test system: Mycobacterium tuberculosis; test: (§4) Antimycobacterial activity against Mycobacterium tuberculosis H37Rv infected in chronic TB infection induced Hartley Duncan guinea pig model assessed as reduction in necrotic lesions in lungs at 100 mg/kg/day, po administered at 24 hrs post infection measured after 56 days post infection by hematoxylin and eosin staining-based assay; type: functional, organism-based
# In short: (§5)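 Chronic aerosol model (63 CFU; oral 100 mg/kg daily for 4 weeks from day 28). Lungs and spleens inspected at 56 days post infection. Tissue fixed in formalin, paraffin-embedded, cut at about 5 μm and stained with hematoxylin and eosin; lesions and granulomas compared with vehicle.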
# [21] = test system: Mycobacterium tuberculosis; test: as §4, with “spleen” for “lungs”; type: functional, organism-based; in short: as §5
# [22] = test system: Mycobacterium tuberculosis; test: as §4, with “of granulomatous infiltration” for “in necrotic lesions”; type: functional, organism-based; in short: as §5
# [23] = test system: Mycobacterium tuberculosis; test: as §4, with “reduction of granulomatous infiltration” for “reduction”, “spleen” for “necrotic lesions in lungs”; type: functional, organism-based; in short: as §5
# [24] = molecular target: T3, Phosphotyrosine protein phosphatase (Mycobacterium tuberculosis); test: Inhibition of RFP expressing Mycobacterium tuberculosis H37Rv ATCC 35837 ptpB infected in mouse RAW264.7 cells assessed as prolongation association of PI3P to FYVE2X-FGFP on bacterial phagosome at 80 uM by live-cell imaging method; type: cell-based
# In short: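 RAW264.7 cells transfected with EGFP-2xFYVE plasmid using JetPEI. Next day infected with RFP-M. tuberculosis H37Rv at MOI 5:1, with compound at 80 μM added together with the bacteria. Imaged live immediately, every 30 s, to follow PI3P on phagosomes.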
# [25] = Plasma concentration in Hartley Duncan guinea pig at 100 mg/kg, po measured at 2 hrs; type: ADME, organism-based, Cavia porcellus
# In short: (§6)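 Guinea pigs (n = 5) given 100 mg/kg orally once daily for 7 days. Plasma and lung drug levels measured at 2 h and at 24 h after the last dose, as peak and trough.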
# [26] = Drug uptake in Hartley Duncan guinea pig lungs at 100 mg/kg, po measured at 2 hrs; type: ADME, organism-based, Cavia porcellus; details: lung, read-out: Drug uptake; in short: as §6
# [27] = Plasma concentration in Hartley Duncan guinea pig at 100 mg/kg, po measured at 24 hrs; type: ADME, organism-based, Cavia porcellus; in short: as §6
# Cavia porcellus [28] = test: Cmax in Dunkin Hartley guinea pig at 1.25 mg/kg, ip after 0.5 hrs post dose; type: ADME, organism-based; parameters: dose 1.25 mg/kg, route intraperitoneal; details: in vivo
# Cavia porcellus [29] = test: Half life in Dunkin Hartley guinea pig at 1.25 mg/kg, ip; type: ADME, organism-based; details: in vivo
# Cavia porcellus [30] = test: AUCinfinity in Dunkin Hartley guinea pig at 1.25 mg/kg, ip; type: ADME, organism-based; parameters: dose 1.25 mg/kg, time infinity, route intraperitoneal; details: in vivo
# Cavia porcellus [31] = test: Cmax in Dunkin Hartley guinea pig at 3.5 mg/kg, po after 0.25 hrs post dose; type: ADME, organism-based; parameters: dose 3.5 mg/kg, route oral; details: in vivo, BLD = below limit of detection
# Cavia porcellus [32] = test: Half life in Dunkin Hartley guinea pig at 3.5 mg/kg, po; type: ADME, organism-based; details: in vivo, BLD = below limit of detection
# Cavia porcellus [33] = test: AUCinfinity in Dunkin Hartley guinea pig at 3.5 mg/kg, po; type: ADME, organism-based; parameters: dose 3.5 mg/kg, route oral, time infinity; details: in vivo, BLD = below limit of detection
# Cavia porcellus [34] = test: Oral bioavailability in Dunkin Hartley guinea pig at 3.5 mg/kg; type: ADME, organism-based; details: in vivo
# J774.A1 [35] = test: Cytotoxicity against mouse J774A.1 cells assessed as reduction in cell viability at >100 uM after 24 hrs by MTT assay; type: cell-based; details: j774.a1, 24 h; in short: as §2
structure (smiles),measurement,setting,value
O=C(O)c1noc(-c2ccccc2)c1-c1cccc(O)c1,pIC50,[1],4.07
O=C(O)c1noc(-c2ccccc2)c1-c1cccc(-c2cc(Cl)c(O)c([N+](=O)[O-])c2)c1,pIC50,[2],4.52
same,pIC50,[3],3.50
same,pIC50,[4],4.89
same,Activity,J774.A1 [5],Non-Toxic
Cc1onc(C(=O)O)c1-c1cccc(-c2cc(Cl)c(O)c(Cl)c2)c1,Cmax,Cavia porcellus [6],31519 ng/mL
same,t1/2,Cavia porcellus [7],1.4 h
same,AUC,Cavia porcellus [8],71854 ng·h/mL
same,Cmax,Cavia porcellus [9],111099 ng/mL
same,t1/2,Cavia porcellus [10],5.1 h
same,AUC,Cavia porcellus [11],230407 ng·h/mL
same,F,Cavia porcellus [12],156%
same,Kinetic_solubility,[13],200 µM
same,"Papp at 5 h, 200 µM",[14],7.81 ×10⁻⁶ cm/s
same,inhibition,[15],< 63%
same,Activity,Cavia porcellus [16],> 5%
same,Activity,[17],0.9 deltalog10CFU
same,Activity,[18],1 deltalog10CFU
same,Activity,[19],1 deltalog10CFU
same,Activity,[20],Active
same,Activity,[21],Active
same,Activity,[22],Active
same,Activity,[23],Active
same,TIME,[24],< 0.2 h
same,concentration at 2 h,[25],1750 ng/mL
same,concentration at 2 h,[26],623 ng/g
same,concentration at 24 h,[27],35 ng/mL
O=C(O)c1noc(-c2ccccc2)c1-c1cccc(-c2ccc(O)c(F)c2)c1,pIC50,[1],5.82
same,pIC50,[2],4.45
same,pIC50,[3],< 4.00
same,pIC50,[4],4.40
same,Activity,J774.A1 [5],Non-Toxic
O=C(O)c1noc(-c2ccccc2)c1-c1cccc(-c2cc(Cl)cc(Cl)c2)c1,pIC50,[2],5.19
same,pIC50,[3],4.32
same,pIC50,[4],4.91
same,Cmax,Cavia porcellus [28],746 ng/mL
same,t1/2,Cavia porcellus [29],1.3 h
same,AUC,Cavia porcellus [30],1742 ng·h/mL
same,Cmax,Cavia porcellus [31],Bld
same,t1/2,Cavia porcellus [32],Bld
same,AUC,Cavia porcellus [33],Bld
same,F,Cavia porcellus [34],< 13%
O=C(O)c1noc(-c2ccccc2)c1-c1cccc(-c2ccc(O)c(Cl)c2)c1,pIC50,[1],6.05
same,pIC50,[2],4.63
same,pIC50,[3],3.67
same,pIC50,[4],4.73
same,Activity,J774.A1 [5],Non-Toxic
same,Activity,J774.A1 [35],> 23%
O=C(O)c1noc(-c2ccccc2)c1-c1cccc(-c2ccc(O)cc2)c1,pIC50,[1],5.55
same,pIC50,[2],4.13
same,pIC50,[3],< 4.00
same,pIC50,[4],4.27
same,Activity,J774.A1 [5],Non-Toxic
